The data set can be described thus: Effect on total IkappaBalpha level in human MCF7 cells measured after 4 hrs by NanoBiT cell-based immunoassay. The class given is toxicity. The following applies: mcf7, 4 h. In short, it runs like this: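 MCF-7 cells (50,000/well) held overnight at 37 °C, 5% CO2 without serum, then given a compound titration for 4 h. Lysed 20 min in buffer with 0.1% digitonin and protease/phosphatase inhibitors; mouse and rabbit anti-IκBα primaries plus NanoBiT-labelled anti-mouse/anti-rabbit secondaries added, 90 min at 23 °C; Nano-Glo substrate; luminescence read. Means ± S.E.M., n = 3 technical replicates.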

The source of these data is ChEMBL document CHEMBL5712911, “A homogeneous bioluminescent immunoassay to probe cellular signaling pathway regulation” (Commun Biol, 2020).

Molecules are shown by their SMILES.

In the case of `C[C@]12CC[C@@H]3c4ccc(O)cc4C[C@@H](CCCCCCCCC[S+]([O-])CCCC(F)(F)C(F)(F)F)[C@H]3[C@@H]1CC[C@@H]2O` (stereo partly specified) [FULVESTRANT], the Activity result was “Non-Toxic”.
